From PubChem BioAssay
Wee1 stabilizer: Wee1 degradation inhibitors, primary screen, cell-based, HeLa, Wee1K328M-luciferase, luminescence. HeLa Luc-Wee1K328M stability; 100% = proteasome inhibitor MG132 effect. reporter increase, % at 5 µM. actives 1.2% (n = 220,000);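 active = activation above the mean of all tested compounds plus 3 SD, set per screening run, cut at about 8.8% in these data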;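 note: cells exposed to compound for 20 h before luminescence read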
RanGTP-Imp inh: inhibitors of RanGTP-importin-beta interaction, primary screen, biochemical, FRET, CFP-Ran, YFP-importin-beta, homogeneous; Ran GTPase (GTP-bound) - importin-beta complex; cell-free CFP-Ran/YFP-importin-beta FRET ratio; inhibition, % (test concentration not listed); actives 1.1% (n = 300,000); AID 2216, 2009;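 active = more than half of the replicate wells show a fall in the fluorescence ratio signal beyond about 16%, limit read from the data, passing the limit was not always enough; inconclusive = exactly half of the replicate wells pass the set limit; inactive = fewer than half of replicates pass the limit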
proKLK7 act: proKLK7 zymogen activators, primary screen, biochemical, fluorescence intensity. activation, % at 7 µM. AID 652039, 2013. actives 0.9% (n = 370,000). purified proKLK7, EDANS-DABCYL substrate fluorescence; 100% is mature enzyme control, 0% vehicle;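 active = activation above the mean of all tested compounds plus 3 SD, computed per campaign excluding outliers beyond control limits, cut at about 13% in these data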
Target sequence (P49862 whole entry, looked up): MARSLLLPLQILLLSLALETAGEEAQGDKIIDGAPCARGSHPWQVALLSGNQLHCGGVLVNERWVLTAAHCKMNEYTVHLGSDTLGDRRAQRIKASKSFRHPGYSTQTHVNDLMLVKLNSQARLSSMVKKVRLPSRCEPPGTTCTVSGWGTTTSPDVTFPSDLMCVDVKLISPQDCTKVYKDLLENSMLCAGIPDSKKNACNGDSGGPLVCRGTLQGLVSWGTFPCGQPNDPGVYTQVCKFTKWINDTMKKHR
Runt-CBFb FRET: inhibitors of RUNX1 Runt–CBFb binding, primary screen, biochemical, FRET, Cerulean-Runt, Venus-CBFb, uHTS | Cerulean-Runt/Venus-CBFb FRET ratio 530/480, 1 h | inhibition, % at 20 µM | actives 0.46% (n = 220,000) | AID 1496, 2009;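 active = inhibition over about 50% at 20 µM in the single-dose screen, limit read from the data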
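Schedule: protein complex preformed 1 h, compound exposure 1 h, room temperature, dark; test system: Cerulean-labeled Runt domain protein; amount: 100 nM per protein; buffer or medium: Tris 50 mM pH 7.5, KCl, K2SO4, 0.01% BSA; read-out: loss of energy transfer signal; detection: FRET fluorescence; controls: 5 µM unlabeled CBFb as full-inhibition high control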
AI-2 QS mod: Vibrio harveyi AI-2 quorum sensing modulators, primary screen, JMH597 strain, luminescence/OD600 ratio; Vibrio harveyi JMH597 AI-2 luminescence/OD600 ratio, 9 h; active compounds read low; strain lacks LuxN and CqsS sensors; 0 = neutral-control median; activity change, % at 7.5 µM; actives 0.4% (n = 300,000); in the data active = activity change below about -75%, passing the limit was not always enough; inconclusive = no clear call, values can overlap the other calls;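 note: luminescence divided by OD600 gain over 9 h not by final OD600 alone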
Runt-SMMHC FRET: inhibitors of RUNX1 Runt–CBFb-SMMHC binding, primary screen, biochemical, FRET, Cerulean-Runt, Venus-CBFb-SMMHC, uHTS | Cerulean-Runt/Venus-CBFb-SMMHC FRET ratio 530/480, 1 h | Runt-related transcription factor 1 (Homo sapiens) + Core-binding factor subunit beta … | inhibition, % at 20 µM | actives 0.74% (n = 220,000);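 active = mean inhibition across duplicate retests at 20 µM reaching about 50%, limit read from the data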;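 note: inhibitors lower the FRET ratio by blocking Runt binding to CBFb-SMMHC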
Large screens that a line does not name were inactive. An excerpt weighted towards active compounds, which were near 2.9% of everything screened.

CC(=O)N(C)/C=C1\Sc2ccccc2C1=O	RanGTP-Imp inh inconclusive, Runt-SMMHC FRET 76.3
Cc1c(/C(O)=C2/C(=O)C(=O)N(CCN3CCOCC3)C2c2ccccn2)cnn1-c1ccccc1 (configuration not stated)	RanGTP-Imp inh 34.6
Cc1ccc2nc(CSc3nc(C)cc(C)c3C#N)[nH]c2c1	RanGTP-Imp inh 29.0
CC(=O)Nc1c(S(=O)(=O)c2ccccc2)c2nc3ccccc3nc2n1Cc1ccccc1	RanGTP-Imp inh 23.2, Runt-SMMHC FRET 73.1
CCOc1cc([N+](=O)[O-])c2nc(N)sc2c1	none
O=C(c1cc2c(=O)n3ccccc3nc2s1)N1CCc2ccccc2C1	Runt-SMMHC FRET 80.8 (no result: proKLK7 act)
O=[N+]([O-])c1ccc(NC(=S)N2CCOCC2)cc1	none
COc1cc2c(C(=O)OCCN(C)C)c(CSc3ccccc3)n(C)c2cc1Br	Wee1 stabilizer 10.4
Cc1cccnc1NC(=S)Nc1ccc(Br)cc1Cl	none
CN1CCN(Cn2cc(/C=C/C(=O)c3ccccc3)c3ccccc32)CC1	Wee1 stabilizer 10.2, RanGTP-Imp inh 67.3 (no result: proKLK7 act)
Cc1oc2c(CN(C)C)c(O)ccc2c(=O)c1-c1cscn1	RanGTP-Imp inh inconclusive, proKLK7 act 20.0
Cc1coc2c(C)c3oc(=O)c4c(c3cc12)CCC4	none (no result: RanGTP-Imp inh, proKLK7 act, Runt-CBFb FRET, AI-2 QS mod, Runt-SMMHC FRET)
CCC(/C=N/NC(=O)CCCCC(=O)N/N=C/C(CC)CC)CC	none
COc1ccc(-c2cc(C(=O)NCc3ccco3)c3ccccc3n2)cc1OC	none (no result: Wee1 stabilizer, Runt-CBFb FRET, Runt-SMMHC FRET)
COc1ccc(-n2c(SCC(=O)N3CCCCC3)nc3ccccc3c2=O)cc1	none (no result: Wee1 stabilizer, Runt-CBFb FRET, Runt-SMMHC FRET)
COc1cc(-c2ccc(NC(=O)CN3CCCCC3)c(OC)c2)ccc1NC(=O)CN1CCCCC1	Wee1 stabilizer 8.9 (no result: RanGTP-Imp inh, proKLK7 act, Runt-CBFb FRET, AI-2 QS mod, Runt-SMMHC FRET)
COc1ccc(Cl)cc1S(=O)(=O)N1CCCC1=O	Wee1 stabilizer 10.0
C[C@@H]1NC(=O)[C@H](CCC(=O)O)NC(=O)c2cc([N+](=O)[O-])cc(F)c2NCCC[C@@H](C(N)=O)NC1=O	none
COc1ccc(NC(=O)c2sc3nc(C)cc(C)c3c2N)cc1	none (no result: Wee1 stabilizer, Runt-CBFb FRET, Runt-SMMHC FRET)
CC1(C(=O)NS(=O)(=O)C2CC2)CCCN(C(=O)/C=C/c2ccccc2)C1 (configuration not stated)	none (no result: Wee1 stabilizer, RanGTP-Imp inh, Runt-CBFb FRET, AI-2 QS mod, Runt-SMMHC FRET)
CC(=O)Nc1ccc(/C=C2\Sc3ccccc3C2=O)cc1	none
Cc1ccc2nc(N3CCN(c4cccc(C)c4C)CC3)c3nnnn3c2c1	Wee1 stabilizer 10.4
C=CCC[C@H](Cc1ccc(F)cc1)C(=O)OC[C@@H](Cc1c[nH]c2ccccc12)NC(=O)[C@@H](CC=C)CC(=O)NCCO	none (no result: Wee1 stabilizer, RanGTP-Imp inh, Runt-CBFb FRET, AI-2 QS mod, Runt-SMMHC FRET)
Cc1ccc(CN2C(=O)N/C(=C\c3ccc(-c4ccc(C(=O)O)cc4C)o3)C2=O)cc1	Runt-CBFb FRET 110.3, Runt-SMMHC FRET 84.0 (no result: RanGTP-Imp inh, AI-2 QS mod)
CC(C)CC(=O)NC(=S)Nc1ccc(N2CCCC2)c(Cl)c1	Wee1 stabilizer 10.1
NC(=O)[C@@H]1CCCCNc2c(F)cc([N+](=O)[O-])cc2C(=O)N[C@@H](CC(=O)O)C(=O)NCC(=O)N1	Wee1 stabilizer 16.8
C[C@]12c3[nH]c4cc(-c5ccco5)ccc4c3CCN1C(=O)[C@@H](CC(=O)NCCc1ccccn1)C[C@@H]2C(=O)N1CCCCC1	proKLK7 act 177.7 (no result: Wee1 stabilizer, RanGTP-Imp inh, Runt-CBFb FRET, AI-2 QS mod, Runt-SMMHC FRET)
CN1CCN(C(=S)c2ccc(-c3cccc([N+](=O)[O-])c3)o2)CC1	Wee1 stabilizer 10.3
CC(C)(C)OC(=O)N1CCC[C@H]1C(=O)O	none (no result: Wee1 stabilizer, Runt-CBFb FRET, Runt-SMMHC FRET)
O=C(O)c1ccc(-c2ccc(/C=C3\NC(=O)N(Cc4ccc(Cl)cc4)C3=O)o2)cc1	Runt-CBFb FRET 97.8, Runt-SMMHC FRET 84.0 (no result: RanGTP-Imp inh, AI-2 QS mod)
COc1ccc2nc3c(cc2c1)c(NC(=O)c1cccs1)nn3CC(C)C	RanGTP-Imp inh 116.1, Runt-CBFb FRET 62.3, Runt-SMMHC FRET 62.7
CCOc1cc(/C=N/NC(=O)c2cccnc2)cc(Br)c1OCC(N)=O	none
C[C@]12c3[nH]c4cc(-c5ccco5)ccc4c3CCN1C(=O)[C@@H](CC(=O)NCCC1=CCCCC1)C[C@@H]2C(=O)N1CCCCC1	none (no result: Wee1 stabilizer, RanGTP-Imp inh, Runt-CBFb FRET, AI-2 QS mod, Runt-SMMHC FRET)
O=C(OCC(=O)N1CCC(c2ccccc2)=N1)c1ccc([N+](=O)[O-])s1	AI-2 QS mod inconclusive (no result: Wee1 stabilizer, Runt-CBFb FRET, Runt-SMMHC FRET)
O=c1[nH]c(O)c(/C=C2\C=Nc3ccccc32)[nH]1	none
CN(C)CCN1C(=O)C(=O)/C(=C(/O)c2ccc3c(c2)OCCO3)C1c1ccccn1 (configuration not stated)	RanGTP-Imp inh 24.3
Cc1nc(-c2ccccn2)nc(N2CCOCC2)c1Cl	Wee1 stabilizer 10.2
Cc1ccc(C(=O)O)cc1-c1ccc(/C=C2/NC(=O)N(c3ccccc3)C2=O)o1	RanGTP-Imp inh 19.8
C=CCn1c(NS(=O)(=O)c2ccccc2)c(S(=O)(=O)c2ccc(C)cc2)c2nc3ccccc3nc21	RanGTP-Imp inh 75.6
CCN1CCN(C(=O)c2cc3cc(Cl)ccc3[nH]2)CC1	AI-2 QS mod -76.8 (no result: Wee1 stabilizer, Runt-CBFb FRET, Runt-SMMHC FRET)
Nc1cc(=O)[nH]c(SCC(=O)Nc2ccc(Oc3ccccc3)cc2)n1	RanGTP-Imp inh 32.3 (no result: Wee1 stabilizer, Runt-CBFb FRET, Runt-SMMHC FRET)
O=C(NC(=S)Nc1ccccc1)c1cccs1	none (no result: Wee1 stabilizer, Runt-CBFb FRET, Runt-SMMHC FRET)
COc1ccc(C(=O)/C=C2\Sc3ccccc3N2C)cc1	Runt-SMMHC FRET 55.8
O=[N+]([O-])c1ccc2c(c1)C(O)n1nc(-c3ccc(Cl)cc3Cl)nc1S2 (configuration not stated)	Wee1 stabilizer 12.8
Nc1ccc(/C=C/C(=O)c2ccco2)cc1	none
N#CCc1nc(-c2cc3ccccc3oc2=O)cs1	RanGTP-Imp inh 176.7
CCC1CCc2c(n(C)c3ccccc3c2=O)O1 (configuration not stated)	none
Cc1ccnc(N/C=C(\C#N)c2nc(-c3cccc(Br)c3)cs2)c1	RanGTP-Imp inh 56.2
O=C(NCc1ccc(Cl)cc1)C1CCN(S(=O)(=O)c2cccnc2)CC1	AI-2 QS mod -79.1 (no result: Wee1 stabilizer, Runt-CBFb FRET, Runt-SMMHC FRET)
O=C(/C=C/c1ccc(Cl)cc1)NCc1cccs1	none
